Screening data from PubChem BioAssay.
TPT1 inhibitor – blocks Candida albicans tRNA 2'-phosphotransferase; inhibition, % at 5 µM; recombinant caTPT1, FP RNA substrate dephosphorylation; hit rate 0.81% among 300,000; AID 1962;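 active = inhibition above the mean of all tested compounds plus 3 SD, set per screening campaign, cut at about 24% in these data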
Rpn11 inh – inhibitors of human proteasome Rpn11; O00487; hit rate 0.59% among 360,000; human 26S proteasome, Ub4-pepOG fluorescence polarization; 20S core pre-blocked with epoxomicin; inhibition, % at 20 µM;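 active = inhibition at 20 µM, scaled to each plate's controls, above about 33%, limit read from the data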
CSN deneddyl inh – blocks human CSN-mediated cullin deneddylation; Q92905; Purified CSN, SCF-Nedd8-OG deneddylation, fluorescence polarization; inhibition, % at 12.5 µM; hit rate 0.38% among 360,000;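 active = pattern-corrected inhibition above about 35%, with an unprinted fluorescence ratio check between 0.5 and 1.5, limit read from the data, passing the limit was not always enough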
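Test system: purified human Csn5 enzyme expressed in HEK293T cells. Amount: 0.24 nM enzyme. Reagent: SCFSkp2-Nedd8OG substrate at 10 nM final. Schedule: 90 min incubation of compound, enzyme and substrate at room temperature. Detection: fluorescence polarization. Read-out: % inhibition of substrate cleavage by Csn5.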
HNF4A DNA FP – change in binding of human HNF4 alpha to DNA; activity change, % at 10 µM; hit rate 0.3% among 360,000; AID 1224865; P41235; HNF4a-FITC DNA binding, fluorescence polarization, 1 h; in the data active = activity change above about 30%, passing the limit was not always enough
Neddylation inh – inhibitors of human cullin neddylation | inhibition, % at 25 µM | hit rate 0.58% among 360,000 | AID 651699 | TR-FRET cullin neddylation, biochemical | P61081+Q13564; in the data active = inhibition above about 36%
Rin1-Abl PPI inh – human Rin1-Abl interaction inhibition | inhibition, % at 7.35 µM | TR-FRET Rin1/Abl binding, biochemical | hit rate 0.4% among 360,000 | AID 588664; in the data active = inhibition above about 5%, passing the limit was not always enough
Target sequence (P00519 whole entry, looked up): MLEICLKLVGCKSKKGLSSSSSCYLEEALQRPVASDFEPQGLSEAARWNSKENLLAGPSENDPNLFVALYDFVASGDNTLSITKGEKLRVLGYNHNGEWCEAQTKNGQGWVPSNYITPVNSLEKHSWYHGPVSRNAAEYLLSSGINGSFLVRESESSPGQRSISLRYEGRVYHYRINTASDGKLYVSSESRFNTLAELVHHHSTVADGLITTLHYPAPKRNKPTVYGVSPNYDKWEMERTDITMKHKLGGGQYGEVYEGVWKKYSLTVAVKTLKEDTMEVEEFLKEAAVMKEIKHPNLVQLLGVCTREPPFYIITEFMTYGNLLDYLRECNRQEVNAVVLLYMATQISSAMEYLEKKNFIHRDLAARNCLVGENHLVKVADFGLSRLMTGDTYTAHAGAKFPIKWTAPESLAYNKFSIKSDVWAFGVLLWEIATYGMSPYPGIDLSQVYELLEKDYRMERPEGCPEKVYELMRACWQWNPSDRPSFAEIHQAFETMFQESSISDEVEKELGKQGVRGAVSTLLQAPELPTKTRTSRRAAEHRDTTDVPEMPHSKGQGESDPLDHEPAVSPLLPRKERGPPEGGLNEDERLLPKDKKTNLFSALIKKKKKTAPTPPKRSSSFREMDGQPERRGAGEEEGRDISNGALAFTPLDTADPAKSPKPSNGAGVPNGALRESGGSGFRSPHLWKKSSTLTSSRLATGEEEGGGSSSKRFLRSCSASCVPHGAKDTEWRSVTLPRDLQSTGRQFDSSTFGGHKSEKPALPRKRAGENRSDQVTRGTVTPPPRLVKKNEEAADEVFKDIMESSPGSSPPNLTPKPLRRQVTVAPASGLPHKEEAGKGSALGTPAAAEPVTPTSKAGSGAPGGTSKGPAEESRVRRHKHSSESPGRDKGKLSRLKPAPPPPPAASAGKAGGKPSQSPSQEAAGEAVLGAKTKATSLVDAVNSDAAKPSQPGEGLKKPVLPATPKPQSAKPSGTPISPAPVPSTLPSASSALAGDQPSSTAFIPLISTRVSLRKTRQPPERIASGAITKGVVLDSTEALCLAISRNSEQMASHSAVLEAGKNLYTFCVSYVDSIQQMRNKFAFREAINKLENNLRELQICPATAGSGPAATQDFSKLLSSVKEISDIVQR
Target sequence (Q13671 whole entry, looked up): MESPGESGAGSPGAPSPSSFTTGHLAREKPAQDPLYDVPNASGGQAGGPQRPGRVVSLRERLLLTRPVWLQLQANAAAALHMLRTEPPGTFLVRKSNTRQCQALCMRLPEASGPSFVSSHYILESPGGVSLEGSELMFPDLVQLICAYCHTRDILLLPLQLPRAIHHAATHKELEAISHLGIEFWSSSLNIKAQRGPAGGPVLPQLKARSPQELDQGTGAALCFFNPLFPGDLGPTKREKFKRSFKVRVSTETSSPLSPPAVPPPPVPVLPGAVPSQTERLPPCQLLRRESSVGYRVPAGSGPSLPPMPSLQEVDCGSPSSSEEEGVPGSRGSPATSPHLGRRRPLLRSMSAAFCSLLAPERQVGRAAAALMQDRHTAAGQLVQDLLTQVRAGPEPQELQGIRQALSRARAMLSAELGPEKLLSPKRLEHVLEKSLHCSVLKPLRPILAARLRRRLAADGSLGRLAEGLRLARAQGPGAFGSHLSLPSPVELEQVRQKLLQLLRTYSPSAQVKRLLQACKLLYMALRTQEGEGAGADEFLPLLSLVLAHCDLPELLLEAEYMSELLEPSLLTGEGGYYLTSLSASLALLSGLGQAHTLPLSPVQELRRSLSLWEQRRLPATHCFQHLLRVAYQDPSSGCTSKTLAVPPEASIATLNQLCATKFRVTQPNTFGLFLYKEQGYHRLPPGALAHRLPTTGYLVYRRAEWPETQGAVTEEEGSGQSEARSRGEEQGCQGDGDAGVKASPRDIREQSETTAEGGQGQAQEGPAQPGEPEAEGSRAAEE
Neddyl conf – confirmation of human cullin neddylation inhibitors. hit rate 13% among 1,800. TR-FRET cullin neddylation biochemical assay. AID 652217. calls only at 25 µM. shares compounds with Neddylation inh; in the data active = inhibition above about 40%;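 also: neddylation substrate is the cullin 1 ring ligase complex with SKP2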
Large screens that a line does not name were inactive (follow-up assays come after a bar, where shown). This is a sample that favours compounds with a hit; in the whole collection about 2.4% have one here.

COc1cccc(/C=C/C(=O)OCC(=O)N2CCN(S(=O)(=O)c3ccc(Cl)cc3)CC2)c1	Neddylation inh 41.1 | Neddyl conf inactive
CCCN(CCC)CCCNC(=O)c1cc2c(-c3ccc(OC)c(OC)c3)nn(C)c2s1	Neddylation inh 41.4 | Neddyl conf inactive
CN=Cc1sc2ccccc2c1O	none
Cc1cc(C)n(Cc2ccc(C(=O)NCc3ccco3)o2)n1	none
COCCn1c(SCC(N)=O)nnc1-c1c[nH]c2ccccc12	none
Cc1nn(-c2ccccc2)c(N)c1C1(O)C(=O)N(C(C)C)c2ccccc21 (stereo not drawn)	none
O=c1c(/C=N/Nc2ccccc2)c(Sc2nnnn2-c2ccccc2)nc2ccccn12	none (not shown: TPT1 inhibitor, Rpn11 inh)
CSC1=N/C(=C\c2ccc(F)cc2)C(=O)S1	none
COc1cc2cc(C(c3nnnn3C3CCCC3)N3CCCCC3)c(=O)[nH]c2cc1OC (stereo not drawn)	none
CN(CCCC1CCCC1)C(=O)CCc1nnc(-c2ccccc2)o1	none
CCS(=O)(=O)Nc1ccc(C2=NN(S(=O)(=O)CC)C(c3cccs3)C2)cc1 (stereo not drawn)	Neddylation inh 44.3 | Neddyl conf inactive
N#Cc1cnc(NOCc2ccc(Cl)cc2)nc1	none
O=C(CCN1C(=O)S/C(=C\c2ccc(F)cc2)C1=O)Nc1ccc(C(=O)O)c(O)c1	none
Cc1cc(SCC(=O)Nc2ccc(O)cc2)n2ncc(-c3ccccc3)c2n1	Neddylation inh 39.2 | Neddyl conf inactive
CCCN1CCN(C(=O)Cn2ncc3c([nH]c4ccc(C)cc43)c2=O)CC1	Neddylation inh 45 | Neddyl conf inactive
Cc1c(C=O)c2ccccc2n1CC(=O)NCc1ccc2c(c1)OCO2	none
COC(=O)N/N=C/c1ccc(OC(=O)/C=C/c2ccco2)cc1	Neddylation inh 52 | Neddyl conf inactive
COc1ccc(Cl)cc1NC(=O)c1nnn(CC(=O)Nc2ccc(C)c(C)c2)c1N	Neddylation inh 44 | Neddyl conf inactive
CCCc1cc(=O)n2nc(N3CCC(C(=O)N4CCN(c5cccc(OC)c5)CC4)CC3)sc2n1	none
O=c1[nH]c(CSc2nc3ccccc3s2)nc2ccccc12	none
CC(Oc1ccc(Br)cc1)C(=O)N(Cc1ccccc1)c1c(N)n(Cc2ccccc2)c(=O)[nH]c1=O (stereo not drawn)	none (no result: TPT1 inhibitor)
O=C1C=CC(=O)c2c(O)c(CO)c(CO)c(O)c21	Rin1-Abl PPI inh 19.7 (no result: TPT1 inhibitor)
CCC1CCCCN1C(=O)CSc1nnc(CNC(=O)c2c(F)cccc2Cl)o1 (stereo not drawn)	none
CCCCCCC(=O)Nc1c2c(nc3ccccc13)N(C)CC2	none (not shown: Neddylation inh)
CN1CCN(CC(=O)Nc2cc(N(C)C)nc3ccccc23)CC1	Neddylation inh 40.0 | Neddyl conf inactive
CCN(CC)c1ccc(S(=O)(=O)N2CCOCC2)cc1NC(=O)COC(=O)/C=C/c1ccc(O)c(OC)c1	Neddylation inh 31.9 (no result: TPT1 inhibitor) | Neddyl conf inactive
CCOc1cc(/C=C/C(=O)Nc2ccc(C(=O)NCCN(CC)CC)cc2)ccc1OCC(C)C	Neddylation inh 54 | Neddyl conf active
COc1ccc(-n2cc(CNCc3cccnc3)c(-c3cccc(F)c3)n2)cc1	Neddylation inh 48 | Neddyl conf active
CCCNC(=O)c1oc2ccc3c(c2c1C)C=CC(C)(C)O3	Neddylation inh 40.2 | Neddyl conf inactive
Cc1nnc2ccc(-c3ccc(NS(=O)(=O)c4ccc(Cl)s4)cc3)nn12	Neddylation inh 41 (not shown: TPT1 inhibitor)
CC=C1OC(n2cnc3c(N)ncnc32)C(O)C1O (stereo not drawn)	Neddylation inh 42 (no result: TPT1 inhibitor) | Neddyl conf inactive
COC(=O)c1ccc(Nc2cc(C)nc(-c3ccccc3O)n2)cc1	HNF4A DNA FP 37.2
O=[N+]([O-])c1cc([N+](=O)[O-])c(Oc2ccc(Br)cc2Br)cc1NN1CCCCC1	none
C=CCOCC(O)CS(=O)(=O)Cc1ccc(Cl)cc1 (stereo not drawn)	none
Cc1nn(-c2ccccc2)c2c1P(=O)(O)/C(=C1\N(C)c3ccccc3C1(C)C)C=N2	Neddylation inh 45 | Neddyl conf inactive
CN(C)NC(=S)Nc1ccc2nc(-c3ccccn3)c(-c3ccccn3)nc2c1	none
NS(=O)(=O)c1ccc(N2N=C(c3ccccc3)CC2c2ccccc2Br)cc1 (stereo not drawn)	none (not shown: TPT1 inhibitor, Neddylation inh)
COc1cc(/C=C/C(=O)OCC(=O)N2CCN(S(=O)(=O)c3ccc(C)cc3C)CC2)ccc1O	Neddylation inh 47.5 | Neddyl conf inactive
CN1C(=S)SC(/[N+]([O-])=C\c2ccco2)C1(C)C (stereo not drawn)	none
Oc1ccccc1C=NNc1nc2ccccc2s1	Neddylation inh 39 (no result: TPT1 inhibitor) | Neddyl conf inactive
Cc1cc(C)n2nc(C(=O)NCc3ccco3)cc2n1	Neddylation inh 51.0
CC(C)CC[n+]1ccn(-c2nc3ccccc3nc2[N-]S(=O)(=O)c2ccccc2)c1	Neddylation inh 45.3 | Neddyl conf inactive
COCCCn1c(SC(C)C(=O)Nc2c(C)n(C)n(-c3ccccc3)c2=O)n[nH]c1=O (stereo not drawn)	none (no result: TPT1 inhibitor)
Nc1ncnc2c1ncn2C1OC(COP(=O)(O)O)C(O)C1O (stereo not drawn)	Neddylation inh 56 | Neddyl conf active
CNc1c(NS(=O)(=O)c2ccc(C(C)(C)C)cc2)c(=O)oc2ccccc12	Neddylation inh 42 | Neddyl conf inactive
COc1ccc(NC(=O)c2cc(-c3ccncc3)nc3ccc(Br)cc23)cc1OC	Rin1-Abl PPI inh 8.8
CC(O)(c1ccc(F)c(F)c1)c1nc(-c2ccc(F)c(Cl)c2)cs1 (stereo not drawn)	none (no result: TPT1 inhibitor)
COc1ccc(-c2cc(C(=O)N(C)CCc3ccc(OC)c(OC)c3)c3ccccc3n2)cc1	Neddylation inh 46 (no result: TPT1 inhibitor) | Neddyl conf inactive
CN(C)CCCNc1ncnc2oc(-c3ccccc3)c(-c3ccccc3)c12	Neddylation inh 41.8 | Neddyl conf inactive
C/C(N)=C(/C#N)C(=O)COC(=O)CC1CCCC1	none
CN(Cc1cnn(-c2ccc(F)cc2)c1)C(=O)[C@H]1O[C@@H](n2ccc(=O)[nH]c2=O)[C@H](O)[C@@H]1O	none (no result: TPT1 inhibitor)
COC(=O)c1cc(S(=O)(=O)N2CCOCC2)c(Cl)cc1N1CCOCC1	none
O=C(Cc1ccccc1)N/N=C/c1ccc(OC(=O)/C=C\c2ccco2)cc1	none
Cc1ccc(NS(=O)(=O)c2cc(NC(=O)c3ccc4c(c3)NC(=O)CS4)ccc2Cl)c(C)c1	Neddylation inh 48 | Neddyl conf inactive
CCCC(NC(=O)CCc1c(C)c2cc3c(C)c(C)oc3cc2oc1=O)C(=O)NC(Cc1ccc(Cl)cc1)C(=O)O (stereo not drawn)	CSN deneddyl inh 37 (not shown: TPT1 inhibitor, Neddylation inh)
